This is a sample that favours compounds with a hit; in the whole collection about 2.2% have one here.
HSP90 inh: HSP90 inhibitors, primary screen, cell lysate, luminescence; Heat shock protein HSP 90 (rabbit reticulocyte lysate; luciferase refolding); AID 1789, 2009; 290,000 tested, 0.91% active; Rabbit reticulocyte lysate, luciferase refolding luminescence, 3 h; inhibition, % at 5.6 µM;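 active = inhibition above the screen-wide mean plus 3 SD, computed separately per campaign, cut at about 16% in these data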;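 note: 0% = DMSO wells and 100% = 60 µM geldanamycin wells; inhibitors lower the luminescence because luciferase stays unfolded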
STAT3 inh: IL-6 driven STAT3 reporter inhibitors, primary screen, U3A cells, luciferase, luminescence, MLSCN library | inhibition, % at 5.5 µM | IL-6 STAT3-luciferase reporter; host cell line lacks STAT1 | 190,000 tested, 0.89% active | AID 862, 2007;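 active = inhibition above the mean inhibition across all screened compounds plus 3 SD, cut at about 44% in these data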;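 note: 0% = DMSO only wells and 100% = 100 µM nifuroxazide control wells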
PPC-1+TRAIL kill: compounds killing PPC-1 cancer cells with TRAIL present, primary screen, TRAIL potentiator project, ATPLite luminescence, uHTS. PPC-1 cells + TRAIL, ATPLite viability luminescence. cell killing (% activity), % at 4 µM or 5 µM. 220,000 tested, 0.41% active. AID 1443, 2008;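 active = cell killing above 50% in the first pass at 4 µM, then a duplicate retest at 5 µM averaging 50% or more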;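 note: plate controls were cells with TRAIL plus DMSO for no effect and medium-only wells lacking cells for full effect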
C8 TRAIL sens: viability loss with TRAIL in NB7+C8 cells, primary screen, TRAIL sensitizer project, cell-based, ATPlite luminescence | inhibition (viability loss, TRAIL sensitization), % at 10 µM | 360,000 tested, 1% active;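 active = compounds causing at least 50% loss of cell viability in the single-dose screen, relative to plate controls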
FLuc stim CS: FLuc activators, initial screening, artefact control for FLuc-dependent activation tests, biochemical, ATPlite luminescence. Luciferin 4-monooxygenase (Photinus pyralis), P08659. ATPlite luciferase biochemical, 10 min; 0 = ATP-free wells, 1 = DMSO control. activation factor at 10 µM. 200,000 tested, under 10 active. AID 1027, 2008;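 active = luciferase activation factor, scaled between plate controls, of at least 2 with compound at 10 µM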
Target sequence (P08659 whole entry, looked up): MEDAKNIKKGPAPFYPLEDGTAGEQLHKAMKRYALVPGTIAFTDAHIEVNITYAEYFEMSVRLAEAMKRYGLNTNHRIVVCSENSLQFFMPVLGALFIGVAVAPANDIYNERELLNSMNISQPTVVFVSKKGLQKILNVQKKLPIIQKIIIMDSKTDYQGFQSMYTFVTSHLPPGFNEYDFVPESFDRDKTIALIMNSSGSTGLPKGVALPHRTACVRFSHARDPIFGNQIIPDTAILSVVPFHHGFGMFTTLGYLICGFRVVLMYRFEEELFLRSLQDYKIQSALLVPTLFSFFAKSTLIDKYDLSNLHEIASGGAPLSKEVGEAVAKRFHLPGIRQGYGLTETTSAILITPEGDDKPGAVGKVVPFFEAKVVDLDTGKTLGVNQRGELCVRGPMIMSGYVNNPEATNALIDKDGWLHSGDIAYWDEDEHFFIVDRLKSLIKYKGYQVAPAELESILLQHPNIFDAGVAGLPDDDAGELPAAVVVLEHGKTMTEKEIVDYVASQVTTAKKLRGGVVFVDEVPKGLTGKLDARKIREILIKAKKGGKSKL
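System: cell-free luciferase reagent; medium: PBS as buffer for the ATP substrate; doses: test compounds dosed from 2 mM stocks in 100% DMSO; incubation: 10 min, room temperature; measured by: luminescence from luciferase reaction; read-out: luciferase activation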
FLuc inhib CS: firefly luciferase enzyme inhibitors, primary screen, artefact control for luciferase-based inhibitor screens, biochemical, luminescence, ATPLite | 10 min | Luciferin 4-monooxygenase (Photinus pyralis), P08659 | AID 1006, 2008 | 200,000 tested, 1.5% active | inhibition, % at 10 µM;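 active = inhibition above about 50% when tested at 10 µM, limit read from the data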
HSP90 inh confirm: HSP90 inhibitors, confirmation, cell lysate, luminescence | shares compounds with HSP90 inh | rabbit reticulocyte lysate, luciferase refolding luminescence, 3 h | inhibition, % at 5.9 µM | 2,300 tested, 64% active | AID 1846, 2009; in the data active = inhibition above about 18%;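 note: 0% = vehicle wells and 100% = reference inhibitor wells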
luciferase ctr: firefly luciferase inhibitors, HSP90 counter-screen, confirmation, artefact control for HSP90 inhibitor project, biochemical, luminescence, triplicate | inhibition, % at 5.9 µM | AID 1847, 2009 | shares compounds with HSP90 inh | purified native firefly luciferase | 2,300 tested, 48% active;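 active = inhibition above the mean inhibition of all tested sample wells plus 3 SD, cut at about 10% in these data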;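 note: 0% = DMSO with luciferase and 100% = wells lacking luciferase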
* hit, by the source's call; nt = no result shown.

SMILES	HSP90 inh	STAT3 inh	PPC-1+TRAIL kill	C8 TRAIL sens	FLuc stim CS	FLuc inhib CS	HSP90 inh confirm	luciferase ctr
O=C(N/N=C/c1ccc(O)c(O)c1)NC12CC3CC(CC(C3)C1)C2	-5	nt	nt	1	nt	nt	nt	nt
CCOc1ccccc1CNS(=O)(=O)c1cnc[nH]1	-2	nt	nt	-10	nt	nt	nt	nt
COc1ccc(CCNc2cc(N3CCN(C(=O)c4ccc(C)cc4)CC3)ccc2[N+](=O)[O-])cc1OC	2	8	40	nt	1	-2	nt	nt
Cc1cc(Nc2ccccc2)nc(NCc2ccccc2)n1	4	17	15	21	1.1	-6	nt	nt
COc1ccc(/C(C)=N/NC(=O)Cn2nc([N+](=O)[O-])cc2C)cc1	30*	nt	0	9	nt	nt	-1	-7
COc1cc(S(=O)(=O)N2CCN(c3ccccc3)CC2)ccc1Cl	-5	-1	23	5	1	-2	nt	nt
CCOc1ccc(S(=O)(=O)Nc2ccn(C)n2)cc1	nt	nt	nt	-8	nt	nt	nt	nt
Cc1ccc(NC(=S)Nc2cccc3ccccc23)cc1F	19*	nt	nt	14	nt	nt	30*	-11
Cc1nnc(N/N=C/c2c(Cl)cccc2Cl)n1N	19*	17	16	-3	1	-2	-7	-11
COCCn1c(C)cc(C2=NNC(=Nc3ccccc3F)SC2)c1C	77*	94*	37	-5	0.2	82*	62*	55*
O=C(Cn1c(=O)n(Cc2ccc(F)cc2)c(=O)c2ccccc21)NCC1CCCO1 (stereo unspecified)	18*	nt	nt	-28	nt	nt	-7	-11
Cc1ccc(N2CN(Cc3ccco3)CNC2=S)c(C)c1	3	5	28	-6	1	-1	nt	nt
CCOC(=O)c1oc2ccc(S(=O)(=O)N3CCOCC3)cc2c1C	0	8	16	4	1	-3	nt	nt
Cc1ccc(N2C(=O)CC(N3CCN/C3=C3\CC/C(=C\c4ccccc4)C3=O)C2=O)cc1 (stereo unspecified)	18*	-2	16	-4	1	-3	6	-5
CC(=O)/C=C(\C)Nc1ccccc1O	18*	nt	11	15	nt	nt	26*	-8
CCc1c(C)c2ccc(OCC(=O)N(C)C)c(C)c2oc1=O	1	16	18	27	1	2	nt	nt
CN(Cc1ccco1)C(=O)CSc1nc(C2CC2)n(-c2ccccc2)n1	nt	nt	nt	3	nt	nt	nt	nt
CCOC(=O)C1CCCN(C(=O)c2ccc3nc(-c4cccc(OC)c4)oc3c2)C1 (stereo unspecified)	21*	nt	nt	33	nt	nt	36*	25*
CC(C)(C)c1ccc(OCc2ccc(C(=O)Nc3cccnc3)o2)cc1	26*	nt	nt	39	nt	nt	23*	-6
C[n+]1cccc(C2C(C#N)=C(N)Oc3c2ccc2ccccc32)c1 (stereo unspecified)	18*	nt	4	19	nt	nt	-2	-14
CCC(=O)C1CCCN(C(=O)c2ccc3nc(-c4cccc(OC)c4)oc3c2)C1 (stereo unspecified)	25*	nt	nt	16	nt	nt	32*	15*
O=C(COc1ccc(Cl)cc1Cl)NC(=O)NC1CCCC1	nt	nt	nt	-1	nt	nt	nt	nt
CCOc1cc(C2C3=C(CCCC3=O)OC3=C2C(=O)CCC3)cc([N+](=O)[O-])c1O	31*	5	-14	-6	1.1	-6	-5	-7
Cc1ccc(S(=O)(=O)Nc2ncnc3sc(C)c(C)c23)cc1	nt	nt	nt	6	nt	nt	nt	nt
CSc1ccccc1NC(=O)COc1ccc(Cl)cc1Cl	2	7	-4	-7	1	-3	nt	nt
SMILES	HSP90 inh	STAT3 inh	PPC-1+TRAIL kill	C8 TRAIL sens	FLuc stim CS	FLuc inhib CS	HSP90 inh confirm	luciferase ctr
COc1ccc(/C=N/Nc2nc3ccccc3[nH]2)c(OC)c1OC	27*	nt	21	12	nt	nt	54*	62*
N#CCC(=O)Nc1ccc(C(=O)OCC(=O)c2ccc3c(c2)OCCO3)cc1	20*	22	11	-5	0.6	35	32*	-3
COc1ccc(S(=O)(=O)N2CN3CCN(C3)C2)cc1	0	nt	nt	-5	nt	nt	nt	nt
CCN(CC)Cc1cc(Oc2ccc(O)c(CN(CC)CC)c2)ccc1O	nt	nt	nt	-18	nt	nt	nt	nt
C=CCc1ccc(OCc2ccc(C(=O)O)o2)c(OC)c1	86*	nt	nt	-11	nt	nt	83*	46*
COc1ccc(CNC(=O)C(c2ccncc2)N(C(=O)Cc2cccs2)c2ccccc2)cc1 (stereo unspecified)	1	-5	11	-2	1.1	-6	nt	nt
CCc1ccc(C(=O)Nc2nc3ccccc3[nH]2)cc1	80*	nt	nt	96*	nt	nt	90*	85*
CCOc1ccc(Nc2ncnc3c2cnn3Cc2ccccc2)cc1	23*	20	17	2	1	-4	5	-3
CCCNC(=O)C1(C)CCN1C(=O)Cc1ccc(C(C)C)cc1 (stereo unspecified)	nt	nt	nt	1	nt	nt	nt	nt
Cc1ccc(C(=O)OCC(=O)Nc2ccc(C)c(S(=O)(=O)N3CCCCC3)c2)o1	nt	nt	nt	2	nt	nt	nt	nt
COc1cccc(C(C)(O)c2nc(-c3cccc(NC(C)=O)c3)cs2)c1 (stereo unspecified)	nt	nt	nt	-15	nt	nt	nt	nt
O=C(c1ccc(Cl)nc1)c1cccs1	2	nt	3	nt	nt	nt	nt	nt
O=[N+]([O-])c1ccc(/C=N/NC2=NS(=O)(=O)c3ccccc32)cc1	1	0	14	-2	0.6	37	nt	nt
COc1ccc(NC(=O)N2CCCC(c3nc(-c4ccc(OC)cc4)no3)C2)cc1 (stereo unspecified)	21*	17	4	-1	1	4	-8	-12
Cc1ccc(C)c(N(Cc2cc3ccc(C)cc3[nH]c2=O)C(=O)c2ccco2)c1	18*	nt	-6	19	nt	nt	1	-5
COCCCNc1cc(C)nc2ccccc12	2	-24	14	-4	1.1	-9	nt	nt
CC(C)c1ccc2nc(NC(=O)C3CC3)sc2c1	-3	nt	nt	14	nt	nt	nt	nt
O=C(Nc1nc2ccccc2[nH]1)c1ccc(OC(F)F)cc1	37*	nt	nt	83*	nt	nt	58*	53*

High-throughput results (PubChem)
